Like-named read-outs stand apart in the source and are kept apart here.
Legend:
[1] = cited from earlier work
[2] = once-weekly dulaglutide 1.5 mg; patients with T2D; cited from earlier work
[3] = dose range 0.5 to 15 mg, single-dose levels and steady state; cited from earlier work
[4] = Safety and tolerability after a single subcutaneous dose of tirzepatide 5 mg; type: in vivo, human; conditions: single 5 mg SC
Outline: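 Open-label phase I single-dose study in adults aged 18–85 y with BMI 19.0–40.0 kg/m2, grouped by MDRD eGFR. ESRD subjects were dialysed on high-flux polysulfone membranes. AEs were recorded at screening and on days 1, 2, 3, 4, 5, 8, 15 and ≥28. Glucose was checked predose, at 12–336 h and on day ≥28, with hypoglycaemia defined per ADA guidance. ISRs were assessed to 48 h. Labs (incl. amylase/lipase), vitals and ECGs were taken at set visits.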

[5] = type: in vivo, human; conditions: single 5 mg SC; for tmax median of differences (90% CI): Hodges–Lehmann; for tmax: median (range)
Outline: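 Single SC 5 mg dose given on day 1. Plasma was drawn predose and at 8, 12, 24, 48, 72, 96, 168, 336 and 648 h, then stored at about −70 °C. Drug was immunoprecipitated and quantified by LC–high-resolution MS (HESI, positive ion) over 2.00–500.00 ng/mL. Noncompartmental analysis used actual times, trapezoidal AUClast and log-linear λz. Log AUC/Cmax ratios versus control came from ANOVA with 90% CI; tmax by Hodges–Lehmann.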

[6] = Immunogenicity: antidrug antibodies in serum; type: in vivo, human; conditions: single 5 mg SC, maximum of 30 days of ADA monitoring postdose
[7] = mild-to-moderate renal impairment
[8] = moderate renal impairment, N = 8

## exenatide
[1]; subcutaneous, mild-to-moderate renal impairment
  PK changes versus subjects with normal renal function: clinically acceptable

## liraglutide
[1]; [7]
  PK versus subjects with normal renal function: not significantly altered

## lixisenatide
[1]; [7]
  differences in PK versus subjects with normal renal function: no significant differences
[1]; severe renal impairment
  drug exposure: may be increased

## dulaglutide
[1]
  influence of the extent of renal impairment on PK: not influenced
[2]
  HbA1c reduction: ≤ 1.1%
  body weight reduction: ≤ 2.7 kg

## CC[C@H](C)[C@H](NC(=O)[C@H](CC(C)C)NC(=O)[C@H](Cc1c[nH]c2ccccc12)NC(=O)[C@H](CCC(N)=O)NC(=O)[C@@H](NC(=O)[C@H](Cc1ccccc1)NC(=O)[C@H](C)NC(=O)[C@H](CCCCNC(=O)COCCOCCNC(=O)COCCOCCNC(=O)CC[C@H](NC(=O)CCCCCCCCCCCCCCCCCCC(=O)O)C(=O)O)NC(=O)[C@H](CCC(N)=O)NC(=O)[C@H](C)NC(=O)[C@@H](NC(=O)[C@H](CCCCN)NC(=O)[C@H](CC(=O)O)NC(=O)[C@H](CC(C)C)NC(=O)C(C)(C)NC(=O)[C@@H](NC(=O)[C@H](CO)NC(=O)[C@H](Cc1ccc(O)cc1)NC(=O)[C@H](CC(=O)O)NC(=O)[C@H](CO)NC(=O)[C@@H](NC(=O)[C@H](Cc1ccccc1)NC(=O)[C@@H](NC(=O)CNC(=O)[C@H](CCC(=O)O)NC(=O)C(C)(C)NC(=O)[C@@H](N)Cc1ccc(O)cc1)[C@@H](C)O)[C@@H](C)O)[C@@H](C)CC)[C@@H](C)CC)C(C)C)C(=O)N[C@@H](C)C(=O)NCC(=O)NCC(=O)N1CCC[C@H]1C(=O)N[C@@H](CO)C(=O)N[C@@H](CO)C(=O)NCC(=O)N[C@@H](C)C(=O)N1CCC[C@H]1C(=O)N1CCC[C@H]1C(=O)N1CCC[C@H]1C(=O)N[C@@H](CO)C(N)=O [tirzepatide]
[3]
  dose dependence of PK: linear and dose-proportional
[4]; ESRD group (37.5%)
  number of subjects with AEs related to tirzepatide: 3
[4]; ESRD, N = 8
  Abdominal distention: 0 (0.0) n (%)
  Back pain: 0 (0.0) n (%)
  Deaths: 0 (0.0) n (%)
  Diarrhea: 0 (0.0) n (%)
  Headache: 0 (0.0) n (%)
  Nausea: 1 (12.5) n (%)
  Serious AEs: 0 (0.0) n (%)
  Treatment-emergent AEs: 3 (37.5) n (%)
  Vomiting: 2 (25.0) n (%)
[4]; all groups
  alterations in laboratory, vital signs values, ECGs, or blood glucose monitoring: no clinically significant alterations
  severe hypoglycemic events: no severe hypoglycemic events
[4]; all groups, 45 subjects
  discontinuations due to AEs, serious AEs, deaths: No discontinuations due to AEs, serious AEs, or deaths
[4]; all treatment groups
  tolerability: well-tolerated
[4]; assessed predose and 0, 6, 12, 24, 48 h postdose
  injection-site reactions (ISRs): No ISRs were reported
[4]; control group (7.1%)
  number of subjects with AEs related to tirzepatide: 1
[4]; mild renal impairment group (37.5%)
  number of subjects with AEs related to tirzepatide: 3
[4]; mild renal impairment, N = 8
  Abdominal distention: 0 (0.0) n (%)
  Back pain: 1 (12.5) n (%)
  Deaths: 0 (0.0) n (%)
  Diarrhea: 1 (12.5) n (%)
  Headache: 0 (0.0) n (%)
  Nausea: 1 (12.5) n (%)
  Serious AEs: 0 (0.0) n (%)
  Treatment-emergent AEs: 3 (37.5) n (%)
  Vomiting: 0 (0.0) n (%)
[4]; moderate renal impairment group (37.5%)
  number of subjects with AEs related to tirzepatide: 3
[4]; [8]
  Abdominal distention: 1 (12.5) n (%)
  Back pain: 1 (12.5) n (%)
  Deaths: 0 (0.0) n (%)
  Diarrhea: 1 (12.5) n (%)
  Headache: 0 (0.0) n (%)
  Nausea: 0 (0.0) n (%)
  Serious AEs: 0 (0.0) n (%)
  Treatment-emergent AEs: 3 (37.5) n (%)
  Vomiting: 0 (0.0) n (%)
[4]; normal renal function, N = 14
  Abdominal distention: 0 (0.0) n (%)
  Back pain: 0 (0.0) n (%)
  Deaths: 0 (0.0) n (%)
  Diarrhea: 0 (0.0) n (%)
  Headache: 1 (7.1) n (%)
  Nausea: 0 (0.0) n (%)
  Serious AEs: 0 (0.0) n (%)
  Treatment-emergent AEs: 1 (7.1) n (%)
  Vomiting: 0 (0.0) n (%)
[4]; severe renal impairment group
  treatment-related AEs: No treatment-related AEs were reported
[4]; severe renal impairment, N = 7
  Abdominal distention: 0 (0.0) n (%)
  Back pain: 0 (0.0) n (%)
  Deaths: 0 (0.0) n (%)
  Diarrhea: 0 (0.0) n (%)
  Headache: 0 (0.0) n (%)
  Nausea: 0 (0.0) n (%)
  Serious AEs: 0 (0.0) n (%)
  Treatment-emergent AEs: 0 (0.0) n (%)
  Vomiting: 0 (0.0) n (%)
[5]; human, plasma, sc, 5 mg, t½, ESRD, n = 8, geometric mean (range)
  half-life: 6.29 days
[5]; ESRD vs normal renal function
  tmax median of differences (90% CI): 0.00 h
[5]; ESRD, n = 8
  tmax: 48.00 (24.00–96.00) h
[5]; linear regression, eGFR as continuous variable
  relationship between exposure (Cmax, AUClast, AUC∞) and MDRD eGFR: did not show a relationship
[5]; mild renal impairment group classified by CLCR (Cockcroft–Gault)
  higher AUClast versus control: 23%
[5]; mild renal impairment vs normal renal function
  tmax median of differences (90% CI): 0.00 h
[5]; mild renal impairment, n = 8, geometric mean (range)
  t½: 121 (94.6–138) h
[5]; mild renal impairment, n = 8
  tmax: 48.00 (12.00–96.00) h
[5]; moderate renal impairment group
  increase in AUCs versus normal renal function: 25–29%
[5]; moderate renal impairment vs control, 90% CI 1.04–1.52
  geometric mean AUClast higher than control group: 25%
[5]; moderate renal impairment vs control, 90% CI 1.07–1.56
  geometric mean AUC∞ higher than control group: 29%
[6]
  treatment-emergent antidrug antibodies (ADAs): No treatment-emergent ADAs were detected

## albiglutide
[1]; [7]
  PK versus subjects with normal renal function: not significantly altered

## semaglutide
[1]; oral
  impact of renal impairment on plasma PK: lack of impact
